We go through 34 compounds from the M2OR odorant receptor database.

Holding throughout (conditions): stereoisomer not certain
One experiment concerns the target T1, UniProt Q7TRR8.
T1 sequence (whole entry): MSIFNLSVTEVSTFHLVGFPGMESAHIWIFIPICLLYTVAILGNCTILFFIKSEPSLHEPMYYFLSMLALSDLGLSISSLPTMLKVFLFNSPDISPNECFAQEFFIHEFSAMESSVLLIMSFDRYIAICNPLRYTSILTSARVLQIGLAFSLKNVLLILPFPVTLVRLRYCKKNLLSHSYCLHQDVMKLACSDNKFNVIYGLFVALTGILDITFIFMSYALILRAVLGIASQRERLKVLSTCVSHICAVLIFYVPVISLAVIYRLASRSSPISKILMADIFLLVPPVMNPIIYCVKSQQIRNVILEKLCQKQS
Put shortly:
(§1)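 Each receptor–molecule pair is labelled responsive or non-responsive (inactive) according to whether the original authors judged the measured signal statistically different from baseline. The data were taken from the main text and supplementary material of published papers and checked for typos and inconsistencies. Assay methods differed by source, with transient luciferase assays in mammalian cell lines being common.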

Another experiment deals with T2, UniProt Q7TRW1.
T2 sequence (whole entry): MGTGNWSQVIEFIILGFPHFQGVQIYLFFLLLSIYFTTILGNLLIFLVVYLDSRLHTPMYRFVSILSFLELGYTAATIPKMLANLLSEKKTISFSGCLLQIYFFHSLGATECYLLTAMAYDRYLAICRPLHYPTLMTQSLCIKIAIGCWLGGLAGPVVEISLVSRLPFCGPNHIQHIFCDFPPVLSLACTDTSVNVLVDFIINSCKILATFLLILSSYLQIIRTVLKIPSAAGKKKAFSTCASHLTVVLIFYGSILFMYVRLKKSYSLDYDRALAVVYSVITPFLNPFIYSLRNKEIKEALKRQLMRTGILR
Put shortly: as §1

For another experiment, the target named is T3, UniProt Q7TRX0.
T3 sequence (whole entry): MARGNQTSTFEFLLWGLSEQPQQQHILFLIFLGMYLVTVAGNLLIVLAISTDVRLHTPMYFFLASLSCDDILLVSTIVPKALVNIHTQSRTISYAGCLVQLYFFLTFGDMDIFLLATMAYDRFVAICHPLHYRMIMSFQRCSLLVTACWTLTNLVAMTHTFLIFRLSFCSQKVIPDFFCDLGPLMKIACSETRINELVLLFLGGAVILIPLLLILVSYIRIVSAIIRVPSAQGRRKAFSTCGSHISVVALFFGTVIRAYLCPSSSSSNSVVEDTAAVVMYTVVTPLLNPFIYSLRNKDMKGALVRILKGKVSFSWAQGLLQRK
Put shortly: as §1

A further experiment addresses T4, UniProt Q8VEU7.
T4 sequence (whole entry): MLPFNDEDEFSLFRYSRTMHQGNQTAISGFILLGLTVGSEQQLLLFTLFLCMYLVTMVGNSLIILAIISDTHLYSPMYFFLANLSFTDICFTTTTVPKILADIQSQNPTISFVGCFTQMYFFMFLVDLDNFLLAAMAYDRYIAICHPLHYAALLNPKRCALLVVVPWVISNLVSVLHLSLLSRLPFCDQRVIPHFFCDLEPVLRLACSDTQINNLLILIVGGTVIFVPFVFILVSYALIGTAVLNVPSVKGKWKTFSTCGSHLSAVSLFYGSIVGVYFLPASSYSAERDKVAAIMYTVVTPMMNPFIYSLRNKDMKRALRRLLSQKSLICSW
Put shortly: as §1

The target in a further experiment is T5, UniProt Q8VF05.
T5 sequence (whole entry): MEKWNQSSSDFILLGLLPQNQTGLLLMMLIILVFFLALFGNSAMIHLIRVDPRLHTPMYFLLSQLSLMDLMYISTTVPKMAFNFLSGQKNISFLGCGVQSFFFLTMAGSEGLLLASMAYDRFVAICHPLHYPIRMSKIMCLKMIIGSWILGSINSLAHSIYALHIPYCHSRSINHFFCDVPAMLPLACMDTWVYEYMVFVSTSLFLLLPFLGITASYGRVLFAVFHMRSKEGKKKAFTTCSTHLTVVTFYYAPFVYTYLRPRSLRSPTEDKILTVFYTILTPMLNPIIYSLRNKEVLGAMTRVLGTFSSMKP
In short, it runs like this:
as §1

In another experiment the target is UniProt Q7TRR7. Put shortly: as §1
Sequence of UniProt Q7TRR7 (Q7TRR7 as listed by the source): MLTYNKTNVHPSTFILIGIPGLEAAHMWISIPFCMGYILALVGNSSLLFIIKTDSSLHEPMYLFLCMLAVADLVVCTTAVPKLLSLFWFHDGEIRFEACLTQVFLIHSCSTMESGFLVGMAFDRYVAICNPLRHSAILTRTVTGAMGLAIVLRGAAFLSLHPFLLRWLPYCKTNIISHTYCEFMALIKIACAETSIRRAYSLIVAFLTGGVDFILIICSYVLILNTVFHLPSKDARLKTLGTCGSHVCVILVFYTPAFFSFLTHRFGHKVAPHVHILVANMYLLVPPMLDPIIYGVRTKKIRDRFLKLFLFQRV
Another experiment concerns the target UniProt Q7TRX1. Put shortly: as §1
The target of the next experiment is UniProt Q7TS17. In short, it runs like this: as §1
Sequence of UniProt Q7TS17 (Q7TS17 as listed by the source): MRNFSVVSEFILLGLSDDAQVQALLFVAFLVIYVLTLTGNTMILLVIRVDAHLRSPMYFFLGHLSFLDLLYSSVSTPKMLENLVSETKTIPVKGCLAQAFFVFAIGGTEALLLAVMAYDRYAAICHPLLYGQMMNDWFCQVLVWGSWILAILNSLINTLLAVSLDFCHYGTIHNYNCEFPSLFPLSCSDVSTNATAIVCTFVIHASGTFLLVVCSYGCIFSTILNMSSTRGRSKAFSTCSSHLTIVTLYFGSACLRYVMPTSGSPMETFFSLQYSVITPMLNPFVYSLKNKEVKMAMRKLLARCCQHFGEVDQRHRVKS
Another experiment has as its target UniProt Q7TS37. In short, it runs like this: as §1
Another experiment deals with UniProt Q7TS40. Put shortly:
as §1
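Note: active if original authors judged signal statistically different from baseline.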

Sequence of UniProt Q7TS40 (Q7TS40 as listed by the source): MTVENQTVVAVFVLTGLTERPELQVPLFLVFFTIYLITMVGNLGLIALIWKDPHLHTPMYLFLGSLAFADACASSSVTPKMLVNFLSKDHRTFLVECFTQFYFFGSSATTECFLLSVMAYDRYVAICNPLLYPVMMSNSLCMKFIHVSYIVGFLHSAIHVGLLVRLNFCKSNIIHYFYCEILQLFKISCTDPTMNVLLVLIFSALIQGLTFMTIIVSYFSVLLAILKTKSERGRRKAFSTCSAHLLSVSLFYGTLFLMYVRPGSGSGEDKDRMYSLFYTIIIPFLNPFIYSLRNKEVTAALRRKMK
Sequence of UniProt Q7TS37 (Q7TS37 as listed by the source): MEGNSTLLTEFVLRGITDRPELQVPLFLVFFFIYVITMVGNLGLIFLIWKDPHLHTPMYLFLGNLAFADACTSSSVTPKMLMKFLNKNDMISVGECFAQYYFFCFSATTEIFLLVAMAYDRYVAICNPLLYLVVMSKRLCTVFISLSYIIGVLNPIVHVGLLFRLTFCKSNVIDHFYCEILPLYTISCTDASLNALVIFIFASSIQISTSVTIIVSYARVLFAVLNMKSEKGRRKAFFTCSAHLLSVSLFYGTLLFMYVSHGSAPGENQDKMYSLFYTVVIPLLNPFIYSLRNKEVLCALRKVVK
Sequence of UniProt Q7TRX1 (Q7TRX1 as listed by the source): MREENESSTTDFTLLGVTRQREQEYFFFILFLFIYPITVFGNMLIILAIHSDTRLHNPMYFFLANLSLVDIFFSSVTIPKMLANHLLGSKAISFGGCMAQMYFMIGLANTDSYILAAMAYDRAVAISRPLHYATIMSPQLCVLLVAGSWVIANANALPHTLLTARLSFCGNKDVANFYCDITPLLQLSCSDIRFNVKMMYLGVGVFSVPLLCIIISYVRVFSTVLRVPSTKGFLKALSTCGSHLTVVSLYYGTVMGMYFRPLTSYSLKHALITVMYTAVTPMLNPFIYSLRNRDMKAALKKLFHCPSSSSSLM

For the compound `CCCCCCCCCO`, the “odorant receptor agonist call” value with UniProt Q7TRR8, with UniProt Q7TRW1, in the experiment with UniProt Q7TRX0, with UniProt Q8VEU7 and with UniProt Q8VF05 was “inactive” throughout.
Take `CCCCCCO`: the “odorant receptor agonist call” value with UniProt Q7TRR8, with UniProt Q7TRW1, in the experiment with UniProt Q7TRX0, with UniProt Q8VEU7 and in the experiment with UniProt Q8VF05 was “inactive” in each case.
For `CC(C)=CCCC(C)=CCO`, the “odorant receptor agonist call” value with UniProt Q7TRW1, with UniProt Q7TRX0, with UniProt Q8VEU7 and in the experiment with UniProt Q8VF05 was “inactive” throughout.
Regarding `CCCCCCC(=O)[O-].[H+]`, the “odorant receptor agonist call” value with UniProt Q7TRR8, with UniProt Q7TRW1, with UniProt Q8VEU7 and in the experiment with UniProt Q8VF05 was “inactive” throughout.
With `CCCCCCCCCC(=O)[O-].[H+]`, the “odorant receptor agonist call” value with UniProt Q7TRW1, in the experiment with UniProt Q7TRX0, with UniProt Q8VEU7 and with UniProt Q8VF05 was “inactive” each time.
`CCCC(=O)C(C)=O`: the “odorant receptor agonist call” value with UniProt Q7TRW1, with UniProt Q7TRX0 and with UniProt Q8VEU7 was “inactive” each time. Further, the “odorant receptor agonist call” value in the experiment with UniProt Q8VF05 was “active”.
As to `CC(=O)OCc1ccccc1`, the “odorant receptor agonist call” value in the experiment with UniProt Q7TRW1, with UniProt Q7TRX0 and with UniProt Q8VEU7 was “inactive” each time. The “odorant receptor agonist call” value with UniProt Q8VF05 was “active”.
Take `O=C([O-])CCCCC(=O)[O-].[H+].[H+]`: the “odorant receptor agonist call” value with UniProt Q7TRR8 was “inactive”.
Take `CCCCCCC(C)=O`: the “odorant receptor agonist call” value with UniProt Q7TRW1, with UniProt Q7TRX0, in the experiment with UniProt Q8VEU7 and in the experiment with UniProt Q8VF05 was “inactive” in each case.
In the case of `CCCCCCCO`, the “odorant receptor agonist call” value with UniProt Q7TRR8, in the experiment with UniProt Q7TRW1, in the experiment with UniProt Q7TRX0 and with UniProt Q8VEU7 was “inactive” throughout. The “odorant receptor agonist call” value with UniProt Q8VF05 was “active”.
For the compound `O=C(O)CCCBr`, the “odorant receptor agonist call” value with UniProt Q7TRR8 is “inactive”.
Turning to `O=C([O-])CCCCCCC(=O)[O-].[H+].[H+]`, the “odorant receptor agonist call” value with UniProt Q7TRR8 and with UniProt Q7TRX0 was “inactive” each time.
Take `CCCCCCCCO`: the “odorant receptor agonist call” value with UniProt Q7TRR8, with UniProt Q7TRW1, in the experiment with UniProt Q7TRX0, in the experiment with UniProt Q8VEU7 and with UniProt Q8VF05 was “inactive” in each case.
Consider `CCCCCC1=C(C)CCC1=O`, for which the “odorant receptor agonist call” value in the experiment with UniProt Q7TRW1, with UniProt Q7TRX0 and in the experiment with UniProt Q8VEU7 was “inactive” in each case. In addition, in the experiment with UniProt Q8VF05, the “odorant receptor agonist call” value was “active”.
Consider `O=C(O)CCCCCC(=O)O`, for which the “odorant receptor agonist call” value with UniProt Q7TRR8 is “inactive”.
`COc1cc(C(=O)O)ccc1O`: the “odorant receptor agonist call” value in the experiment with UniProt Q7TRW1, with UniProt Q7TRX0, with UniProt Q8VEU7 and with UniProt Q8VF05 was “inactive” throughout.
Take `CCOC(=O)C(C)C`: the “odorant receptor agonist call” value with UniProt Q7TRW1, with UniProt Q7TRX0 and with UniProt Q8VEU7 was “inactive” each time. In addition, the “odorant receptor agonist call” value with UniProt Q8VF05 was “active”.
With `CCCCCCCC(=O)[O-].[H+]`, the “odorant receptor agonist call” value with UniProt Q7TRR8, in the experiment with UniProt Q7TRW1, in the experiment with UniProt Q8VEU7 and with UniProt Q8VF05 was “inactive” in each case.
With `O=C(c1ccccc1)c1ccccc1`, the “odorant receptor agonist call” value with UniProt Q7TRW1, with UniProt Q7TRX0, with UniProt Q8VEU7 and in the experiment with UniProt Q8VF05 was “inactive” in each case.
As to `CCCCC(=O)O`, the “odorant receptor agonist call” value with UniProt Q7TRR8, in the experiment with UniProt Q7TRW1, with UniProt Q7TRX0, in the experiment with UniProt Q8VEU7 and with UniProt Q8VF05 was “inactive” throughout.
As for `CCCCCCOC(C)=O`, the “odorant receptor agonist call” value in the experiment with UniProt Q7TRW1, in the experiment with UniProt Q7TRX0, with UniProt Q8VEU7 and with UniProt Q8VF05 was “inactive” throughout.
For `O=C(O)CCCCCBr`, the “odorant receptor agonist call” value with UniProt Q7TRR8 and in the experiment with UniProt Q7TRX0 was “inactive” in each case.
As to `CCCCCOC(=O)CCCCC`, the “odorant receptor agonist call” value in the experiment with UniProt Q7TRW1, with UniProt Q7TRX0, with UniProt Q8VEU7 and with UniProt Q8VF05 was “inactive” throughout.
In the case of `CCCCCCCCCCO`, the “odorant receptor agonist call” value with UniProt Q7TRW1, with UniProt Q7TRX0, with UniProt Q8VEU7 and with UniProt Q8VF05 was “inactive” in each case.
`CCCCCCCCC(=O)O`: the “odorant receptor agonist call” value with UniProt Q7TRR7, with UniProt Q7TRW1, with UniProt Q7TRX0, with UniProt Q8VEU7 and with UniProt Q8VF05 was “inactive” in each case. Besides, in the experiment with UniProt Q7TRR8, the “odorant receptor agonist call” value is “active”.
As for `CC(C)=CCCC(C)CCO` (stereo not drawn), the “odorant receptor agonist call” value with UniProt Q7TRW1, with UniProt Q7TRX0, in the experiment with UniProt Q8VEU7 and with UniProt Q8VF05 was “inactive” in each case. Further, the “odorant receptor agonist call” value with UniProt Q7TRX1 was “active”.
In the case of `O=C([O-])CCCCCCCC(=O)[O-].[H+].[H+]`, the “odorant receptor agonist call” value with UniProt Q7TRR8 and in the experiment with UniProt Q7TRX0 was “inactive” each time.
Turning to `O=C(O)CCCCBr`, the “odorant receptor agonist call” value with UniProt Q7TRR8 is “inactive”.
Turning to `C=CCOC(=O)CCCCCC`, the “odorant receptor agonist call” value with UniProt Q7TRW1, with UniProt Q7TRX0, in the experiment with UniProt Q8VEU7 and with UniProt Q8VF05 was “inactive” in each case.
Regarding `CCCCCC=O`, the “odorant receptor agonist call” value with UniProt Q7TRW1, with UniProt Q7TRX0 and in the experiment with UniProt Q8VEU7 was “inactive” throughout. Further, the “odorant receptor agonist call” value with UniProt Q8VF05 was “active”.
On to `O=C1CCOc2ccccc21`, for which the “odorant receptor agonist call” value with UniProt Q7TRW1, in the experiment with UniProt Q7TRX0, with UniProt Q7TS40 and with UniProt Q8VEU7 was “inactive” in each case. Further, the “odorant receptor agonist call” value with UniProt Q7TS17, with UniProt Q7TS37 and with UniProt Q8VF05 was “active” throughout.
With `CCCCCO`, the “odorant receptor agonist call” value with UniProt Q7TRR8, with UniProt Q7TRW1, in the experiment with UniProt Q8VEU7 and with UniProt Q8VF05 was “inactive” throughout.
Turning to `CCCCOC=O`, the “odorant receptor agonist call” value with UniProt Q7TRW1, in the experiment with UniProt Q7TRX0, with UniProt Q8VEU7 and with UniProt Q8VF05 was “inactive” each time.
For `O=c1ccc2ccccc2o1`, the “odorant receptor agonist call” value with UniProt Q7TS17 and in the experiment with UniProt Q7TS37 was “active” in each case. In addition, the “odorant receptor agonist call” value with UniProt Q7TS40 was “inactive”.
